The source made the active and inactive calls.

Results on twelve compounds are retold here after ChEMBL document CHEMBL1949657, “Chemical modification of the multitarget neuroprotective compound fisetin” (J Med Chem, 2012).

For one assay, the system named is PC-12. Put plainly: Neurotrophic activity in rat PC12 cells assessed as neurite outgrowth at 1 to 10 uM after 24 hrs. It is filed as functional, cell-based.
Conditions: not given
Summed up:
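PC12 cells in N2 medium given derivatives (1–10 μM) for 24 h, fisetin 10 μM as positive control. 100 cells counted in each of three fields. A cell scored positive with ≥1 neurite longer than one cell-body diameter. Tested twice; positives tested a third time.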
Turning to `COc1cc(/C=C/C(=O)c2ccc3ccccc3c2O)ccc1OCc1ccccc1`, the outcome was inactive.
As for `COc1cc(-c2cc(=O)c3cc(C)c(C)cc3o2)ccc1OCc1ccccc1`, the result was inactive.
In the case of `COc1cc(-c2ccccc2)nc2ccccc12`, the outcome was inactive.
Regarding `CC(C)Oc1cc(-c2ccc(O)cc2O)nc2ccccc12`, the outcome was inactive.
Still for that read-out and setting: in the case of `CN(C)c1ccc(-c2oc3c(ccc4ccccc43)c(=O)c2O)cc1` it was “inactive”.
Consider `O=c1c(O)c(-c2ccc(N3CCCC3)c(O)c2)oc2c1ccc1ccccc12`, for which the result was Active.
In the case of `COc1cc(-c2ccc(O)cc2)nc2ccccc12`, the outcome was inactive.
As for `O=c1c(O)c(-c2ccc(O)c(O)c2)oc2ccc3ccccc3c12`, the result was Active.
Same read-out and setting: to `COc1cc(-c2cc(=O)c3cc(C)c(C)cc3o2)ccc1O` belongs “inactive”; to `O=c1c(O)c(-c2ccc(O)c(O)c2)oc2cc(O)ccc12` [FISETIN], “Active”; to `CCOc1ccc(/C=C/C(=O)c2ccc3ccccc3c2O)cc1OCC`, “inactive”.
Turning to `Cc1cc2oc(-c3ccc(N(C)C)cc3)cc(=O)c2cc1C`, the outcome was inactive.

System in the next assay: not listed separately
The assay is described as follows: Antioxidant activity against ABTS radical assessed as trolox equivalent after 4 mins by TEAC assay.
Conditions: not given
It is filed as functional. Summed up:
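ABTS radical cation formed overnight with potassium persulfate and diluted to OD ~0.7 at 734 nm, then mixed with derivative in ethanol. Loss of A734 followed over 4 min. TEAC = slope of % absorbance inhibition vs concentration divided by the slope for Trolox.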
As to `COc1cc(/C=C/C(=O)c2ccc3ccccc3c2O)ccc1OCc1ccccc1`, the Activity is 0.15 equiv.
On the same count and under the same terms, in the case of `COc1cc(-c2cc(=O)c3cc(C)c(C)cc3o2)ccc1OCc1ccccc1` it was 0.09 equiv; in that of `COc1cc(-c2ccccc2)nc2ccccc12`, 0.12 equiv; in that of `CC(C)Oc1cc(-c2ccc(O)cc2O)nc2ccccc12`, 0.27 equiv.
Take `CN(C)c1ccc(-c2oc3c(ccc4ccccc43)c(=O)c2O)cc1`: the Activity was found to be 0.93 equiv.
On to `O=c1c(O)c(-c2ccc(N3CCCC3)c(O)c2)oc2c1ccc1ccccc12`, for which the Activity was 2.1 equiv.
The same measure, in the same setting: to `COc1cc(-c2ccc(O)cc2)nc2ccccc12` belongs 0.81 equiv; to `O=c1c(O)c(-c2ccc(O)c(O)c2)oc2ccc3ccccc3c12`, 1.26 equiv; to `COc1cc(-c2cc(=O)c3cc(C)c(C)cc3o2)ccc1O`, 0.12 equiv.
The same measure, in the same setting: to `O=c1c(O)c(-c2ccc(O)c(O)c2)oc2cc(O)ccc12` [FISETIN] belongs 3 equiv.
With `CCOc1ccc(/C=C/C(=O)c2ccc3ccccc3c2O)cc1OCC`, the Activity is 0.12 equiv.
Still for that read-out and setting: to `Cc1cc2oc(-c3ccc(N(C)C)cc3)cc(=O)c2cc1C` belongs 0 equiv.

Another assay deals with HT-22. The assay is described as follows: Ratio of fisetin EC50 to compound EC50 for neuroprotectivie activity in mouse HT22 cells. It is filed as functional.
Conditions: not given
In the case of `O=c1c(O)c(-c2ccc(N3CCCC3)c(O)c2)oc2c1ccc1ccccc12`, the “Ratio EC50” value was 600.
In the case of `COc1cc(-c2cc(=O)c3cc(C)c(C)cc3o2)ccc1O`, the “Ratio EC50” value was found to be 10.

The next assay deals with HT-22. The assay is described as follows: Neuroprotective activity against glutamate-induced GSH loss in mouse HT22 cells assessed as intracellular GSH level at 1 to 10 uM after 24 hrs.
Conditions: not given
It is filed as functional, cell-based. Summed up:
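HT22 cells given derivatives (1–10 μM) with 5 mM glutamate. After 24 h, cell extracts analysed for total intracellular GSH by chemical assay. Fisetin 10 μM as positive control. Tested twice; positives tested a third time.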
For the compound `COc1cc(/C=C/C(=O)c2ccc3ccccc3c2O)ccc1OCc1ccccc1`, the outcome was inactive.
`COc1cc(-c2cc(=O)c3cc(C)c(C)cc3o2)ccc1OCc1ccccc1`: the outcome was inactive.
The same measure, in the same setting: to `COc1cc(-c2ccccc2)nc2ccccc12` belongs “inactive”; to `CC(C)Oc1cc(-c2ccc(O)cc2O)nc2ccccc12`, “inactive”; to `CN(C)c1ccc(-c2oc3c(ccc4ccccc43)c(=O)c2O)cc1`, “Active”.
Consider `O=c1c(O)c(-c2ccc(N3CCCC3)c(O)c2)oc2c1ccc1ccccc12`, for which the outcome was Active.
`COc1cc(-c2ccc(O)cc2)nc2ccccc12`: the result was inactive.
For `O=c1c(O)c(-c2ccc(O)c(O)c2)oc2ccc3ccccc3c12`, the result was inactive.
On to `COc1cc(-c2cc(=O)c3cc(C)c(C)cc3o2)ccc1O`, for which the result was inactive.
Consider `O=c1c(O)c(-c2ccc(O)c(O)c2)oc2cc(O)ccc12` [FISETIN], for which the outcome was Active.
On the same count and under the same terms, in the case of `CCOc1ccc(/C=C/C(=O)c2ccc3ccccc3c2O)cc1OCC` it was “inactive”.
In the case of `Cc1cc2oc(-c3ccc(N(C)C)cc3)cc(=O)c2cc1C`, the outcome was inactive.

Another assay deals with HT-22. Put plainly: Neuroprotective activity in mouse HT22 cells assessed as reduction in IAA-induced ischemia after 24 hrs by MTT assay. It is filed as functional, cell-based. Conditions: Mus musculus, HT-22, 24 h; read-out: EC50. Summed up: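 HT22 cells seeded at 5×10^3/well. Next day switched to DMEM + 7.5% DFCS with 20 μM IAA ± derivative doses for 2 h, then IAA-free medium with derivative for 20 h. MTT 2.5 μg/ml for 4 h at 37 °C, solubilised in DMF/SDS pH 4.7, A570 read. Controls for compound toxicity and assay interference. EC50 from dose series; tested twice, third time if EC50 < 1 μM.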
`COc1cc(/C=C/C(=O)c2ccc3ccccc3c2O)ccc1OCc1ccccc1`: the EC50 was determined as 500 nM.
Still for that read-out and setting: in the case of `COc1cc(-c2cc(=O)c3cc(C)c(C)cc3o2)ccc1OCc1ccccc1` it was 500 nM.
As to `COc1cc(-c2ccccc2)nc2ccccc12`, the EC50 worked out at 750 nM.
With `CC(C)Oc1cc(-c2ccc(O)cc2O)nc2ccccc12`, the EC50 came to 210 nM.
For `CN(C)c1ccc(-c2oc3c(ccc4ccccc43)c(=O)c2O)cc1`, the half-maximal effective concentration (EC50) turned out to be 40 nM.
Same read-out and setting: in the case of `O=c1c(O)c(-c2ccc(N3CCCC3)c(O)c2)oc2c1ccc1ccccc12` it was 5 nM; in that of `O=c1c(O)c(-c2ccc(O)c(O)c2)oc2ccc3ccccc3c12`, 250 nM.
On the same count and under the same terms, to `COc1cc(-c2cc(=O)c3cc(C)c(C)cc3o2)ccc1O` belongs 30 nM.
Take `O=c1c(O)c(-c2ccc(O)c(O)c2)oc2cc(O)ccc12` [FISETIN]: the EC50 was 3000 nM.
Take `Cc1cc2oc(-c3ccc(N(C)C)cc3)cc(=O)c2cc1C`: the EC50 was greater than 500 nM.

The same assay, now with this note: ht-22.
In the case of `COc1cc(-c2ccc(O)cc2)nc2ccccc12`, the EC50 result was “Not Active”.
Take `CCOc1ccc(/C=C/C(=O)c2ccc3ccccc3c2O)cc1OCC`: the EC50 entry is reported as “Not Active”.

The subject of another assay is N9. Put plainly: Antiinflammatory activity in mouse N9 cells assessed as reduction of LPS-induced microglial activation at 1 to 10 uM measured as nitrite level after 24 hrs by Griess reagent-based assay. It counts as functional. Also on record: scale not given: the % may be the effect or the level left.
Conditions: not given
Summed up:
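N9 microglia in DME with 7.5% DFCS, given 10 μg/ml LPS alone or with derivatives (1–10 μM) for 24 h. Medium spun to remove floating cells, then nitrite measured with Griess reagent, 10 min at room temperature, absorbance 550 nm. Fisetin 10 μM as positive control. Tested twice; positives tested a third time.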
On to `COc1cc(/C=C/C(=O)c2ccc3ccccc3c2O)ccc1OCc1ccccc1`, for which the Activity is listed as 9%.
In the case of `COc1cc(-c2cc(=O)c3cc(C)c(C)cc3o2)ccc1OCc1ccccc1`, the Activity is 83%.
On the same count and under the same terms, in the case of `COc1cc(-c2ccccc2)nc2ccccc12` it was 6%.
In the case of `CC(C)Oc1cc(-c2ccc(O)cc2O)nc2ccccc12`, the Activity was determined as 64%.
In the case of `CN(C)c1ccc(-c2oc3c(ccc4ccccc43)c(=O)c2O)cc1`, the Activity is 0%.
Consider `O=c1c(O)c(-c2ccc(N3CCCC3)c(O)c2)oc2c1ccc1ccccc12`, for which the Activity is 50%.
For the compound `COc1cc(-c2ccc(O)cc2)nc2ccccc12`, the Activity is reported as 4%.
Regarding `O=c1c(O)c(-c2ccc(O)c(O)c2)oc2ccc3ccccc3c12`, the Activity worked out at 87%.
In the case of `COc1cc(-c2cc(=O)c3cc(C)c(C)cc3o2)ccc1O`, the Activity is on record as 41%.
The same measure, in the same setting: to `O=c1c(O)c(-c2ccc(O)c(O)c2)oc2cc(O)ccc12` [FISETIN] belongs 80%.
As for `CCOc1ccc(/C=C/C(=O)c2ccc3ccccc3c2O)cc1OCC`, the Activity stood at 5%.
On to `Cc1cc2oc(-c3ccc(N(C)C)cc3)cc(=O)c2cc1C`, for which the Activity worked out at 8%.

The test system of a further assay is Oryctolagus cuniculus. The assay is described as follows: Neuroprotective activity in New Zealand white rabbit small clot embolism model assessed as reduction in stroke-induced behavioural deficits at 50 mg/kg, iv administered 5 mins post-embolization measured after 24 hrs. Also on record: dose 50 mg/kg, route intravenous. It is filed as functional, organism-based.
Conditions: not given
Turning to `O=c1c(O)c(-c2ccc(O)c(O)c2)oc2cc(O)ccc12` [FISETIN], the EC50 was found to be 2000 nM.

In another assay the test system is HT-22. The assay is described as follows: Induction of Nrf2 expression in mouse HT22 cells from 1 to 4 hrs by immunoblotting. It counts as functional, cell-based.
Conditions: not given
Summed up: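 Nuclear extracts taken from untreated and derivative-treated cells at 1, 2 and 4 h. Equal protein run on 10% SDS-PAGE, blotted to nitrocellulose (Ponceau-S loading check). Probed with anti-Nrf2 (1/1000) and anti-β-actin, HRP secondary, chemiluminescence. Tested twice; positives tested a third time.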
As to `CN(C)c1ccc(-c2oc3c(ccc4ccccc43)c(=O)c2O)cc1`, the result was inactive.
With `O=c1c(O)c(-c2ccc(N3CCCC3)c(O)c2)oc2c1ccc1ccccc12`, the result was inactive.
On to `O=c1c(O)c(-c2ccc(O)c(O)c2)oc2cc(O)ccc12` [FISETIN], for which the result was Active.
